The structures appear in SMILES notation.

These results are taken from ChEMBL document CHEMBL1125344, “(Pyridylcyanomethyl)piperazines as orally active PAF antagonists” (J Med Chem, 1992).

For experiment [1], the target named is Platelet-activating factor receptor (Rattus norvegicus) (UniProt P46002). Put plainly: In vivo dose administered intravenously to inhibit PAF-induced hypotension (PAF-Antagonistic activity) in normotensive rats by 56%. The experiment is classed as functional, organism-based. Put shortly: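 Male Sprague-Dawley rats, 180-220 g, anesthetized with sodium pentobarbital ip; blood pressure recorded from left carotid artery. Compound given iv in saline (1 mL/kg) via femoral vein 3 min before PAF 0.5 μg/kg iv; initial dose 5 mg/kg. Percentage inhibition of PAF-induced hypotension calculated versus vehicle-treated controls.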
Platelet-activating factor receptor (Rattus norvegicus), sequence (P46002 whole entry): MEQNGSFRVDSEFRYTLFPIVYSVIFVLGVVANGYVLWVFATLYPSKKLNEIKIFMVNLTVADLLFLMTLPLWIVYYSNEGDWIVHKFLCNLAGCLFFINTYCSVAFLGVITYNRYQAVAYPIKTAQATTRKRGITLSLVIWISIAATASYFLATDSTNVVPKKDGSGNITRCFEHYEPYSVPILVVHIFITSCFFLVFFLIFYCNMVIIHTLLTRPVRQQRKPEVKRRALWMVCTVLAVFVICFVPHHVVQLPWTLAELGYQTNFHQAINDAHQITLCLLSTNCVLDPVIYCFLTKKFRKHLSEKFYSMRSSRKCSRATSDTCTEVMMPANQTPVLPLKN

The target is the same in experiment [2]. Put plainly: In vivo dose administered intravenously to inhibit PAF-induced hypotension (PAF-Antagonistic activity) in normotensive rats by 59%. The experiment is classed as functional, organism-based.
The target in experiment [3] is Platelet-activating factor receptor (Mus musculus) (UniProt Q62035). Put plainly: Oral dose required to inhibit PAF-induced mortality (PAF-Antagonistic activity)in mice by 50%. The experiment is classed as functional. Particulars: Mus sp. The essentials:
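Male Swiss mice, 22-26 g, in groups of 10. Compound or saline given po (20 mL/kg) 60 min before C18-PAF 100 µg/kg plus propranolol 1 mg/kg by tail vein. ID50 from percent inhibition of mortality versus controls.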

Experiment [4] has as its target Platelet-activating factor receptor (Rattus norvegicus) (UniProt P46002). Description: In vivo dose administered intravenously to inhibit PAF-induced hypotension (PAF-Antagonistic activity) in normotensive rats by 55%. The experiment is classed as functional, organism-based.
Experiment [5] shares this target. Description: In vivo dose administered intravenously to inhibit PAF-induced hypotension (PAF-Antagonistic activity) in normotensive rats by 57%. The experiment is classed as functional, organism-based.
The target is the same in experiment [6]. Put plainly: Dose required to inhibit PAF-induced hypotension (PAF-Antagonistic activity) in normotensive rats by 50%. It counts as functional. The essentials: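 Male Sprague-Dawley rats, 180-220 g, anesthetized with sodium pentobarbital ip. Carotid blood pressure recorded. Compound given iv in saline (1 mL/kg) via femoral vein 3 min before PAF 0.5 µg/kg iv; vehicle controls. ID50 by linear regression of one curve of at least four doses, each the mean % inhibition from two or more experiments.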

Platelet-activating factor receptor (Mus musculus), sequence (Q62035 whole entry): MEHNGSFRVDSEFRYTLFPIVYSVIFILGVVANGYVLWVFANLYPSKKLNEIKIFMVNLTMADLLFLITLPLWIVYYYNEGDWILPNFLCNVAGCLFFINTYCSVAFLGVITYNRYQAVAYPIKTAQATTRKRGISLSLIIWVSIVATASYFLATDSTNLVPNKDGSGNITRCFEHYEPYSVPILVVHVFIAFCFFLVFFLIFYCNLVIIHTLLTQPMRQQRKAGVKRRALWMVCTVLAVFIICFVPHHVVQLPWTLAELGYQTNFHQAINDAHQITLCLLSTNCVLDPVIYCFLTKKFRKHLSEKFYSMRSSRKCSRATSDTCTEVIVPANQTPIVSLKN

In experiment [1], `N#CC(c1cccnc1)N1CCN(C(=O)Cc2ccc3ccccc3c2)CC1` (centres undefined) showed an ID50 of 5 mg/kg.

On to `N#CC(c1ccncc1)N1CCN(CCNC(c2ccccc2)c2ccccc2)CC1` (centres undefined), for which the figures for the ID50 in experiment [2] and in experiment [3] were 5 mg/kg and 29 mg/kg, respectively.

In experiment [4], `N#CC(c1cccnc1)N1CCN(C(=O)c2ccc3ccccc3c2)CC1` (centres undefined) gave an ID50 of 5 mg/kg.

For `N#CC(c1cccnc1)N1CCN(C(=O)CCCc2ccccc2)CC1` (centres undefined), the values for the ID50 in experiment [5] and in experiment [3] were 5 mg/kg and 50 mg/kg, respectively.

Regarding `CC(C(=O)N1CCN(C(C#N)c2cccnc2)CC1)(c1ccccc1)c1ccccc1` (centres undefined), the ID50 in experiment [3] is over 30 mg/kg; in experiment [6] it was 0.14 mg/kg.

For `CC(C#N)(c1cccnc1)N1CCN(C(=O)C(c2ccccc2)c2ccccc2)CC1` (centres undefined), the results for the ID50 in experiment [3] and in experiment [6] were over 30 mg/kg and over 5 mg/kg, respectively.

For `COc1cc(CCC(=O)N2CCN(C(C#N)c3cccnc3)CC2)cc(OC)c1OC` (centres undefined), the ID50 in experiment [3] worked out at 100 mg/kg; in experiment [6], 2 mg/kg.

Take `N#CC(c1cccnc1)N1CCN(C(=O)CNCC(c2ccccc2)c2ccccc2)CC1` (centres undefined): the results for the ID50 in experiment [3] and in experiment [6] were over 10 mg/kg and 0.36 mg/kg, respectively.

Take `N#CC(c1cccc(Cl)c1)N1CCN(C(=O)CC(c2ccccc2)c2ccccc2)CC1` (centres undefined): the ID50 in experiment [3] was over 30 mg/kg; in experiment [6] it was over 5 mg/kg.

Turning to `N#CC(c1cccnc1)N1CCN(C(=O)Cc2c[nH]c3ccccc23)CC1` (centres undefined), the ID50 in experiment [3] is over 50 mg/kg; in experiment [6] it was 3.3 mg/kg.

`CC(c1ccccc1)N(C)CC(=O)N1CCN(C(C#N)c2cccnc2)CC1` (centres undefined): the ID50 was over 50 mg/kg in experiment [3] and 0.77 mg/kg in experiment [6].

Turning to `N#CC(c1ccncc1)N1CCN(C(=O)CC(O)(c2ccccc2)c2ccccc2)CC1` (centres undefined), the ID50 in experiment [3] came out at 7.7 mg/kg; in experiment [6], 0.061 mg/kg.

Regarding `N#CC(c1cccnc1)N1CCN(CCC(c2ccccc2)c2ccccc2)CC1` (centres undefined), the values for the ID50 in experiment [3] and in experiment [6] were 15 mg/kg and 3.1 mg/kg, respectively.
